# Legend:
# [1] = test system: HCa-F cells; assay: In vivo therapeutic effect in HCa-F solid tumor-bearing mice; details: for IR (tumor growth inhibition rate) / Number of natural deaths / Tumor weight / Volume growth (incremental tumor volume): 2 mg/kg iv once per day for 7 days; for IR (tumor growth inhibition rate): by tumor weight; for Number of natural deaths: eight mice per group; for Tumor weight / Volume growth (incremental tumor volume): n=8
# Method in brief: (§1)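 Male mice, 6 weeks, implanted subcutaneously in the right axilla with washed HCa-F ascites cells (2.0–2.3×10^7 cells/mL, 0.01 mL/g). At a longest tumour diameter of about 14–16 mm, mice randomised to six groups of eight. Dosing 2 mg/kg RBG-equivalent (5-fluorouracil 2 mg/kg) by tail vein, daily for 7 days, in 20% PEG400/saline vehicle. Volume V=a²×b/2 measured before and after dosing. Tumours weighed; IR from mean weights versus vehicle control. Tumour RBG measured in saline homogenates.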
# [2] = test system: HepG2 cells; assay: Cell apoptosis, Annexin V-FITC/PI flow cytometry; format: cell-based, human; details: 24 hours
# Method in brief: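 HepG2 cells grown in high-glucose DMEM with 10% FBS and 1% antibiotics at 37°C, 5% CO2. Seeded at 2×10^5 cells/mL and incubated 24 h. Then exposed 24 h to nanoparticle suspension or drug solution at 1.2, 5 and 20 μg/mL RBG-equivalent, with 5-fluorouracil 20 μg/mL as control. Cells washed in cold PBS and stained with Annexin V-FITC/PI in binding buffer, 15 min at room temperature, then read by flow cytometry.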
# [3] = test system: various malignant tumors, such as human hepatocellular carcinoma cells (Bel7402) and human cervical carcinoma cells (HeLa); details: e.g. Bel7402, HeLa; cited from earlier work
# [4] = In vitro drug release; format: physicochemical; details: raw RBG
# [5] = LD50; design: species or system mice; details: male, Kunming, mouse, in vivo, iv
# [6] = In vivo RBG concentrations in plasma and organs, liver-targeting indexes; design: species or system Kunming mice; details: for AUC: iv
# Method in brief: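 Male Kunming mice, 6 weeks, about 20.9 g, fasted overnight. Single tail-vein dose of 2 mg/kg RBG-equivalent, given as sonicated nanoparticle suspension or as solution, both in 20% PEG400/saline. Ten mice per group sampled at 0.08–24 h: cardiac blood, liver, heart, spleen, lung and kidney. RBG measured by RP-HPLC. AUC0–24 h by trapezoid method. Re is the AUC ratio of formulation to solution; Te is the liver AUC over the non-target organ AUC.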
# [7] = In vivo therapeutic effect in HCa-F solid tumor-bearing mice; details: male, mouse, tumor, intravenous, 2 mg/kg
# Method in brief: as §1
smiles,measurement,setting,value
"O=c1[nH]cc(F)c(=O)[nH]1 [FS, 5-fluorouracil]",IR (tumor growth inhibition rate),[1],37.19%
same,Number of natural deaths,[1],1
same,Tumor weight,[1],3.26 ± 0.74 g
same,Volume growth (incremental tumor volume),[1],3.05±0.72 ^* cm^3
same,"Cell ratio, apoptotic cells",[2]; 20 μg/mL,14.2±1.2%
same,"Cell ratio, necrotic cells",[2]; 20 μg/mL,22.3±1.6%
same,"Cell ratio, survival cells",[2]; 20 μg/mL,63.5±2.0%
"C[C@]12CC[C@H](O)C[C@H]1CC[C@@H]1[C@@H]2CC[C@]2(C)[C@@H](c3ccc(=O)oc3)C[C@H]3O[C@]132 [RBG, Resibufogenin]",IC50,[3],1 to 50 nM
same,Release in the first 2 days,[4],98.78%
"C[C@]12CC[C@H](O)C[C@H]1CC[C@@H]1[C@@H]2CC[C@]2(C)[C@@H](c3ccc(=O)oc3)C[C@H]3O[C@]132 [RS, Resibufogenin]",LD50,[5],18.9 mg/kg
same,"Te (targeting efficiency), liver versus heart",[6]; AUC liver / AUC heart,0.6
same,"Te (targeting efficiency), liver versus kidney",[6]; AUC liver / AUC kidney,0.8
same,"Te (targeting efficiency), liver versus lung",[6]; AUC liver / AUC lung,0.8
same,"Te (targeting efficiency), liver versus spleen",[6]; AUC liver / AUC spleen,1.0
same,"Te (targeting efficiency), overall statement",[6]; liver versus plasma and other organs,< 1
same,AUC,"[6]; male, Kunming, mouse, heart, 2 mg/kg",3700 ± 900 ng·h/mL
same,AUC,"[6]; male, Kunming, mouse, kidney, 2 mg/kg",2700 ± 1000 ng·h/mL
same,AUC,"[6]; male, Kunming, mouse, liver, 2 mg/kg",2100 ± 900 ng·h/mL
same,Kp,"[6]; male, Kunming, mouse, liver/plasma, intravenous, 2 mg/kg",0.1
same,AUC,"[6]; male, Kunming, mouse, lung, 2 mg/kg",2500 ± 800 ng·h/mL
same,AUC,"[6]; male, Kunming, mouse, plasma, 2 mg/kg",18600 ± 2100 ng·h/mL
same,AUC,"[6]; male, Kunming, mouse, spleen, 2 mg/kg",2200 ± 600 ng·h/mL
same,Retention (slow release) time of RBG in liver,"[6]; mice, iv 2 mg/kg RBG",1 h
same,concentration at 7 days,[7],50 ± 20 ng/g
same,IR (tumor growth inhibition rate),[1],31.60%
same,Number of natural deaths,[1],2
same,Tumor weight,[1],3.55 ± 0.71 g
same,Volume growth (incremental tumor volume),[1],3.16±0.78 cm^3
same,MRBG in tumor,"[1]; after 7 days of administration, n=6",0.19 ± 0.08 µg
same,"Cell ratio, apoptotic cells",[2]; 1.2 μg/mL,21.8±1.5%
same,"Cell ratio, necrotic cells",[2]; 1.2 μg/mL,1.6±0.8%
same,"Cell ratio, survival cells",[2]; 1.2 μg/mL,76.6±2.2%
same,"Cell ratio, apoptotic cells",[2]; 5 μg/mL,33.6±1.6 %
same,"Cell ratio, necrotic cells",[2]; 5 μg/mL,0.6±0.5%
same,"Cell ratio, survival cells",[2]; 5 μg/mL,65.8±2.7%
same,"Cell ratio, apoptotic cells",[2]; 20 μg/mL,45.4±1.7 %
same,"Cell ratio, necrotic cells",[2]; 20 μg/mL,0.4±0.4%
same,"Cell ratio, survival cells",[2]; 20 μg/mL,54.2±1.9%

# From publication PMC4734807 (International Journal of Nanomedicine, 2016)
